Compound activity (PubChem BioAssay)
CRFR2-BP antag: blocks CRF-induced signaling of the CRF-BP/CRF-R2 complex; 350,000 compounds, 0.59% hits; AID 588475; inhibition, % at 11.8 µM; HEK293 CRF-R2/CRF-BP, CRF-induced calcium fluorescence;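 active means inhibition of the ligand-induced calcium signal above about 50% at the single tested concentration, limit read from the data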
TPT1 inh: C. albicans TPT1 enzyme inhibition; recombinant caTPT1, FP RNA substrate dephosphorylation; inhibition, % at 5 µM; 300,000 compounds, 0.81% hits;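 active means inhibition above the mean of all tested compounds plus 3 SD, set per screening campaign, cut at about 24% in these data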;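 further: plate controls were DMSO alone for no effect and ferristatin control at 100 nM for full effect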
HNF4A DNA FP: change in binding of human HNF4 alpha to DNA | P41235 | HNF4a-FITC DNA binding, fluorescence polarization, 1 h | activity change, % at 10 µM | 360,000 compounds, 0.3% hits | AID 1224865; in the data active means activity change above about 30%, passing the limit was not always enough
Target sequence (P41235 whole entry, looked up): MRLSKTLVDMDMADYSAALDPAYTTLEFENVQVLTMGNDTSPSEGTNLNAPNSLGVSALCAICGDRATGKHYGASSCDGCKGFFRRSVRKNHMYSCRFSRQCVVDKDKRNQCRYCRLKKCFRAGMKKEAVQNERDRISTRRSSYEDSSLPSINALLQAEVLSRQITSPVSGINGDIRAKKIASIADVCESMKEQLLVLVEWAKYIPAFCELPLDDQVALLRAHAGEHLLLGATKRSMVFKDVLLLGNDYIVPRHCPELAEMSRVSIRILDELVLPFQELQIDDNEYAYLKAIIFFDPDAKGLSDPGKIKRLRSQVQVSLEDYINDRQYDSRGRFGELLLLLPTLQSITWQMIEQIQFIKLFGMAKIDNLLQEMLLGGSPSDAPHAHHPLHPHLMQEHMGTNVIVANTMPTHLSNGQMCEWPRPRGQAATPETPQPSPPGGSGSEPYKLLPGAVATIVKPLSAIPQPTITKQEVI
CSN inh: CSN deneddylation inhibition; Q92905; Purified CSN, SCF-Nedd8-OG deneddylation, fluorescence polarization; inhibition, % at 12.5 µM; 360,000 compounds, 0.38% hits;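 active means pattern-corrected inhibition above about 35%, with an unprinted fluorescence ratio check between 0.5 and 1.5, limit read from the data, passing the limit was not always enough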;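 further: 0% = enzyme with substrate and 100% = substrate without enzyme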
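Assay system: Purified human Csn5 enzyme expressed in HEK293T cells | Amount: Enzyme 0.24 nM | Measured by: Fluorescence polarization readout | Medium: Tris/NaCl/DTT buffer, pH 7.5 | Compound dosing: One concentration, 12.5 µM, 0.25% DMSO | Times: 90 min incubation of compound, enzyme and substrate at room temperature | Control set: no-enzyme wells high, enzyme-with-substrate wells low | Read-out: % inhibition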
Rpn11 inh: blocks the human proteasome subunit Rpn11. human 26S proteasome, Ub4-pepOG fluorescence polarization; 20S core pre-blocked with epoxomicin. calls only at 20 µM. O00487. 360,000 compounds, 0.59% hits. AID 588493;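 active means inhibition at 20 µM, scaled to each plate's controls, above about 33%, limit read from the data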
CRFBP-R2 agonist: agonists of human CRF-binding protein/CRF-R2 receptor complex. activation, % at 13.2 µM. 350,000 compounds, 0.46% hits. HEK293 CRF-R2/CRF-BP, calcium dye fluorescence (FLIPR); percent of saturating CRF peptide response. AID 588473;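 active means activation of at least 50%, plus an integration ratio under a set limit after plate pattern correction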;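 further: plate controls were neutral control wells without compound for no effect and CRF at EC100 for full effect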
* marks the source's active call; other numbers are inactive results; i = inactive; · = no result shown; + = active, no number. Hits are enriched below; roughly 2.3% of the tested compounds scored in any of these assays.

SMILES	CRFR2-BP antag	TPT1 inh	HNF4A DNA FP	CSN inh	Rpn11 inh	CRFBP-R2 agonist
CN(C)/C=C/C(=O)C(Cl)(Cl)Cl	-2	0	38*	-2	i	2
Cn1cc(/C=C2\C(=O)NC(=O)N(c3ccccc3)C2=O)c2ccccc21	-71	0	154	-3	i	115*
CCOC(=O)C1CCN(/C=C2/C(=O)NC(=O)N(Cc3ccco3)C2=O)CC1	1	7	-2	19	i	-1
O=[N+]([O-])c1ccccc1Cl	12	·	·	3	i	-2
Oc1c(Br)cc(Br)cc1Br	1	·	6	5	i	-1
CN1CCN(C(=O)COc2ccc(S(=O)(=O)Nc3ccc(F)cc3)cc2)CC1	-2	-2	43*	2	i	0
Cc1c(C(=O)Nc2ccccc2)c2cc(O)ccc2n1Cc1ccccc1	-10	-1	-1	5	i	-5
CCOC(=O)c1c(/N=C/c2c(O)n(-c3ccc(F)cc3)c(=S)[nH]c2=O)sc2c1CCCC2	40	4	16	7	i	5
O=C(CCc1nc(-c2ccccc2F)no1)N1CCC2(CC1)OCCO2	12	-8	1	2	i	-1
Nc1ccc(C2(c3ccc(N)cc3)CN3CCC2CC3)cc1	5	0	6	4	i	-1
CN(C(=O)Oc1ccc(C(=O)c2ccc(Cl)cc2)cc1)c1ccccc1	50*	-2	1	2	i	9
O=c1oc2ccccc2c(O)c1C(c1ccc([N+](=O)[O-])cc1)c1c(O)c2ccccc2oc1=O	82*	·	0	7	i	21
Cc1ccc2cccc(OC(=O)N3CCCC3)c2n1	-33	1	-2	1	i	2
O=C(COc1ccccc1F)N1CCN(CCN2C(=O)c3cccc4cccc(c34)C2=O)CC1	70*	-1	-5	-8	i	0
CCOc1ccc(-n2c(O)c(/C=C3\C=Nc4ccccc43)c(=O)[nH]c2=O)cc1	-62	23	-8	-1	i	108*
N#CC(C#N)=Cc1ccc(C=C(C#N)C#N)cc1	-14	·	1	18	+	3
Nc1ccc(Cc2ccc(N)cc2)cc1	12	·	-1	4	i	-1
O=C1NC(=O)C(CCc2ccncc2)(Cc2cccc(Cl)c2Cl)C(=O)N1c1ccc(Br)cc1 (centres undefined)	-16	-4	0	2	i	0
Oc1c(Br)cc(-c2ccccc2)cc1Br	72*	·	2	5	i	-2
CC(C)Cc1nnc(NC(=O)CCC(=O)N2CCN(CCOC(c3ccccc3)c3ccccc3)CC2)s1	7	-1	3	-4	i	3
CC(C)c1ccc(N2C(=O)NC(=O)/C(=C/c3cnc(-c4ccccc4)nc3)C2=O)cc1	-24	8	0	14	i	0
CC(=O)N1N=C2C3CCN(CC3)C2C1c1cccc2ccccc12 (centres undefined)	-132	-1	2	1	i	81*
Clc1ccc(C(c2ccc(Cl)cc2)n2cc[n+](CC(OCc3ccc(Cl)cc3Cl)c3ccc(Cl)cc3Cl)c2)cc1 (centres undefined)	23	-1	11	29	+	0
COc1ccccc1N1CCN(Cc2c(F)cccc2Cl)CC1	61*	3	0	2	i	0
Cc1cccc(C)c1-n1nnnc1C(c1cccc2ccccc12)N1CCC(n2c(=O)[nH]c3ccccc32)CC1 (centres undefined)	·	·	-3	0	i	·
CN1/C(=C\C=Nc2ccccc2)C(C)(C)c2ccccc21	-16	-4	11	7	i	3
O=C1NC(=S)N(c2ccc(F)cc2)C(=O)/C1=C\c1ccoc1	-8	·	-12	30	+	1
O=C(Cn1cc(C=C2C(=O)NC(=O)NC2=O)c2ccccc21)NCC1CCCO1 (centres undefined)	-5	5	0	2	i	3
CC1=C(C)CC2(C(=O)NC(=S)NC2=O)C(C)C1 (centres undefined)	-140	·	-3	2	i	150*
